The source of these data is ChEMBL document CHEMBL3877254, “Tetracyclic indolines as a novel class of β-lactam-selective resistance-modifying agent for MRSA” (Eur J Med Chem, 2017).

≈ marks a conversion by molar mass, not a printed value.

In data set [1] the test system is Staphylococcus aureus. The experiment in a line: Potentiation of amoxicillin/clavulanic acid-induced antibacterial activity against methicillin-resistant Staphylococcus aureus NRS-45898 assessed as compound concentration required in combination with amoxicillin/clavulanic acid to return MRSA sensitive concentration below 4 ug/ml after overnight incubation. It counts as functional. In a few lines: (§1)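 Antibiotic held at fixed final level in MHB (amoxicillin/clavulanic acid 4/2 μg/mL; cefazolin 8 μg/mL); test compound (10 mg/mL DMSO stock) 2-fold serially diluted from 64 μg/mL top; final inoculum OD600 0.001; overnight at 37 °C with shaking; MRC = lowest compound concentration with no visible growth.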

Data set [2] concerns Staphylococcus aureus. Description: Potentiation of amoxicillin/clavulanic acid-induced antibacterial activity against methicillin-resistant Staphylococcus aureus NRS100 assessed as compound concentration required in combination with amoxicillin/clavulanic acid to return MRSA sensitive concentration below 4 ug/ml after overnight incubation. Format: functional. In a few lines:
as §1

Data set [3] in a line: Cytotoxicity against human HeLa cells after 24 hrs by CellTiter-Glo luminescent cell viability assay. It counts as toxicity, cell-based. In a few lines: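 HeLa cells seeded at 20 000 cells/well in DMEM with 10% FCS and 1% penicillin/streptomycin, grown 16 h at 37 °C in 5% CO2. Medium then replaced and compounds added in DMSO (1 μL per 100 μL), final 0.5–32 μg/mL, triplicate. After 24 h at 37 °C, plates equilibrated to room temperature and CellTiter-Glo luminescence read.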
A general note: In ATP-based viability assays light output follows the ATP content of the culture.

The subject of data set [4] is Staphylococcus aureus. Description: Antibacterial activity against methicillin-resistant Staphylococcus aureus NRS-46231 after 18 hrs by broth microdilution method. On the technique in general: Broth dilution looks for growth in wells or tubes with falling amounts of substance.
Data set [5] relates to Staphylococcus aureus. The experiment in a line: Potentiation of cefazolin-induced antibacterial activity against methicillin-resistant Staphylococcus aureus ATCC BAA-44 assessed as fractional inhibitory concentration by checkerboard assay. It counts as functional. In a few lines: (§2)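 Checkerboard in MRSA; FICI = FICA + FICB, each FIC being the combination concentration (MRC) divided by that agent's MIC alone; FICI <0.5 taken as synergy.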

In data set [6] the test system is Staphylococcus aureus. The experiment in a line: Potentiation of amoxicillin/clavulanic acid-induced antibacterial activity against methicillin-resistant Staphylococcus aureus NRS-46231 assessed as compound concentration required in combination with amoxicillin/clavulanic acid to return MRSA sensitive concentration below 4 ug/ml after overnight incubation. Format: functional. In a few lines: as §1

Data set [7] relates to Staphylococcus aureus. Description: Antibacterial activity against methicillin-resistant Staphylococcus aureus NRS-46070 after 18 hrs by broth microdilution method.
The subject of data set [8] is Staphylococcus aureus. The experiment in a line: Antibacterial activity against methicillin-resistant Staphylococcus aureus NRS100 after 18 hrs by broth microdilution method.
In data set [9] the test system is Staphylococcus aureus. Description: Potentiation of amoxicillin/clavulanic acid-induced antibacterial activity against methicillin-resistant Staphylococcus aureus ATCC BAA-44 assessed as fractional inhibitory concentration by checkerboard assay. It counts as functional. In a few lines: as §2
Data set [10] concerns Staphylococcus aureus. Description: Antibacterial activity against methicillin-resistant Staphylococcus aureus NRS-45898 after 18 hrs by broth microdilution method.
The test system of data set [11] is Staphylococcus aureus. Description: Potentiation of cefazolin-induced antibacterial activity against methicillin-resistant Staphylococcus aureus ATCC BAA-44 assessed as compound concentration required in combination with cefazolin to return MRSA sensitive concentration below 8 ug/ml after overnight incubation. Format: functional. In a few lines: as §1
The subject of data set [12] is Staphylococcus aureus. Description: Potentiation of amoxicillin/clavulanic acid-induced antibacterial activity against methicillin-resistant Staphylococcus aureus NRS-46070 assessed as compound concentration required in combination with amoxicillin/clavulanic acid to return MRSA sensitive concentration below 4 ug/ml after overnight incubation. It counts as functional. The essentials: as §1

Data set [13] relates to Staphylococcus aureus. The experiment in a line: Potentiation of erythromycin-induced antibacterial activity against methicillin-resistant Staphylococcus aureus ATCC BAA-44 assessed as fold reduction in erythromycin MIC at 20 uM after 18 hrs by broth microdilution method. Format: functional.
Data set [14] has as its system Staphylococcus aureus. Description: Potentiation of oxacillin-induced antibacterial activity against methicillin-resistant Staphylococcus aureus ATCC BAA-44 assessed as fold reduction in oxacillin MIC at 20 uM after 18 hrs by broth microdilution method. Format: functional.
For data set [15], the system named is Staphylococcus aureus. The experiment in a line: Potentiation of streptomycin-induced antibacterial activity against methicillin-resistant Staphylococcus aureus ATCC BAA-44 assessed as fold reduction in streptomycin MIC at 20 uM after 18 hrs by broth microdilution method. Format: functional.
Data set [16] relates to Staphylococcus aureus. The experiment in a line: Potentiation of cefazolin-induced antibacterial activity against methicillin-resistant Staphylococcus aureus ATCC BAA-44 assessed as fold reduction in cefazolin MIC at 20 uM after 18 hrs by broth microdilution method. Format: functional.
Data set [17] concerns Staphylococcus aureus. The experiment in a line: Potentiation of clindamycin-induced antibacterial activity against methicillin-resistant Staphylococcus aureus ATCC BAA-44 assessed as fold reduction in ciprofloxacin MIC at 20 uM after 18 hrs by broth microdilution method. Format: functional.
For data set [18], the system named is Staphylococcus aureus. The experiment in a line: Potentiation of tetracycline-induced antibacterial activity against methicillin-resistant Staphylococcus aureus ATCC BAA-44 assessed as fold reduction in tetracycline MIC at 20 uM after 18 hrs by broth microdilution method. Format: functional.
Data set [19] concerns Staphylococcus aureus. The experiment in a line: Potentiation of gentamycin-induced antibacterial activity against methicillin-resistant Staphylococcus aureus ATCC BAA-44 assessed as fold reduction in gentamycin MIC at 20 uM after 18 hrs by broth microdilution method. Format: functional.
For data set [20], the system named is Staphylococcus aureus. Description: Potentiation of amoxicillin/clavulanic acid-induced antibacterial activity against methicillin-resistant Staphylococcus aureus ATCC BAA-44 assessed as fold reduction in amoxicillin/clavulanic acid MIC at 20 uM after 18 hrs by broth microdilution method. Format: functional.
Data set [21] deals with Staphylococcus aureus. The experiment in a line: Potentiation of daptomycin-induced antibacterial activity against methicillin-resistant Staphylococcus aureus ATCC BAA-44 assessed as fold reduction in daptomycin MIC at 20 uM after 18 hrs by broth microdilution method. It counts as functional.
The subject of data set [22] is Staphylococcus aureus. The experiment in a line: Potentiation of meropenem-induced antibacterial activity against methicillin-resistant Staphylococcus aureus ATCC BAA-44 assessed as fold reduction in meropenem MIC at 20 uM after 18 hrs by broth microdilution method. It counts as functional.
Data set [23] relates to Staphylococcus aureus. Description: Potentiation of methicillin-induced antibacterial activity against methicillin-resistant Staphylococcus aureus ATCC BAA-44 assessed as fold reduction in methicillin MIC at 20 uM after 18 hrs by broth microdilution method. Format: functional.
For data set [24], the system named is Staphylococcus aureus. The experiment in a line: Potentiation of ciprofloxacin-induced antibacterial activity against methicillin-resistant Staphylococcus aureus ATCC BAA-44 assessed as fold reduction in ciprofloxacin MIC at 20 uM after 18 hrs by broth microdilution method. Format: functional.

The term GI50 denotes the concentration that inhibits growth by half. The low end stands for greater sensitivity of the cells, the high end for lower sensitivity of the cells. Consider `C=C1CCCC[C@@]23N(C(=O)OCC)CC[C@@]12c1c(C)cc(C)cc1N3C`, for which the MRC in the data set with Staphylococcus aureus [1], with Staphylococcus aureus [2], in the data set on Staphylococcus aureus [6], in the data set on Staphylococcus aureus [11] and in the data set on Staphylococcus aureus [12] was 2 µg/mL throughout. This compound displayed a GI50 at 24 h in data set [3] of 61 µg/mL (≈ 172 µM). In addition, the MIC in the data set on Staphylococcus aureus [4], in the data set with Staphylococcus aureus [7], in the data set with Staphylococcus aureus [8] and against Staphylococcus aureus [10] was over 64 µg/mL each time. The “fractional inhibitory concentration index (FICI)” value in the data set with Staphylococcus aureus [5] stood at 0.078; in the data set with Staphylococcus aureus [9] it was 0.127.
Consider `C=C1CCCC[C@@]23N(C(=O)OC)CC[C@@]12c1c(C)cc(C)cc1N3C`, for which the “fold change (FC)” value in the data set with Staphylococcus aureus [13] is recorded as 1; in the data set with Staphylococcus aureus [14], 8; with Staphylococcus aureus [15] it was 1; with Staphylococcus aureus [16], 16; in the data set with Staphylococcus aureus [17], 1; in the data set with Staphylococcus aureus [18], 2. For the same compound, the “fold change (FC)” value was found to be 1 in the data set with Staphylococcus aureus [19]; 8 in the data set on Staphylococcus aureus [20]; 1 in the data set on Staphylococcus aureus [21]; 16 with Staphylococcus aureus [22]; 16 in the data set with Staphylococcus aureus [23]; 2 in the data set on Staphylococcus aureus [24]. Further, the MRC in the data set with Staphylococcus aureus [2] and with Staphylococcus aureus [11] was 16 µg/mL each time. Moreover, it took 20 µg/mL (≈ 58.7 µM) to inhibit growth in [3] by half (GI50 at 24 h). The compound also came in with an MIC in the data set on Staphylococcus aureus [8] of over 64 µg/mL.
